Test results taken from ChEMBL document CHEMBL3227966, “Synthesis and antitumor and antiviral activities of 1-beta-D-arabinofuranosyl-2-amino-1,4(2H)-iminopyrimidine and its derivatives” (1979).
Activity calls are given as the source filed them. No cut-off for these calls is given here.

Tests used:
Suid alphaherpesvirus 1 = test: Antiviral activity against Pseudorabies virus infected in human KB cells assessed as inhibition of virus-induced cytopathic effect after 72 hrs by microscopically; type: functional, organism-based
KB [1] = test: Antiviral activity against rhinovirus type 13 infected in human KB cells assessed as inhibition of virus-induced cytopathic effect after 72 hrs by microscopically; type: functional, cell-based; conditions: Human rhinovirus A13
How it was run: (§1)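 KB monolayers (18-24 h) were exposed to about 320 CCID50 of virus, with compound added within 15 min. CPE (0-4) and cytotoxicity were scored microscopically after 72 h at 37 °C. Virus rating was the summed (virus control − treated) CPE across drug levels, halved at partially toxic levels. Ratings: 0.5 slight/none, 0.5-0.9 moderate, 1.0 marked.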

KB [2] = test: Antiviral activity against Myxoma virus infected in human KB cells assessed as inhibition of virus-induced cytopathic effect after 72 hrs by microscopically; type: functional, cell-based; how it was run: as §1
Vaccinia virus = test: Antiviral activity against Vaccinia virus infected in human KB cells assessed as inhibition of virus-induced cytopathic effect after 72 hrs by microscopically; type: functional, organism-based; conditions: Orthopoxvirus vaccinia
Human alphaherpesvirus 1 [3] = test: Antiviral activity against Herpes simplex virus type 1 infected in human KB cells assessed as inhibition of virus-induced cytopathic effect after 72 hrs by microscopically; type: functional, organism-based; how it was run: as §1
L1210 [4] = test: Antitumor activity against mouse L1210 cells allografted in BDF/1 mouse assessed as mouse survival upto 60 days at 400 mg/kg, ip qd treated 24 hrs after tumor implantation relative to control; type: functional, organism-based; design: dose 400 mg/kg
How it was run: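 BDF1 female mice, six to eight per group, inoculated ip with 1×10^5 viable L1210 cells. Drug was given ip once daily on days 1-5, starting 24 h after implant, in freshly prepared isotonic sterile saline. Controls received 0.2 mL saline. Read-out was survivors (cures) and T/C excluding survivors. P was derived by the Wilcoxon nonparametric method.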

L1210 [5] = test: Antitumor activity against mouse L1210 cells allografted in BDF/1 mouse assessed as tumor weight reduction on day 5 at 400 mg/kg, ip qd treated 24 hrs after tumor implantation relative to control; type: functional, organism-based; design: dose 400 mg/kg
L1210 [6] = test: Antitumor activity against mouse L1210 cells allografted in BDF/1 mouse assessed as mouse survival at 400 mg/kg, ip qd treated 24 hrs after tumor implantation relative to control; type: functional; conditions: route intraperitoneal
How it was run: (§2)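 Female BDF1 mice, 6–8 per group, were inoculated ip with 1×10^5 viable L1210 cells. Drug was given ip once daily on days 1–5, starting 24 h after implant, in freshly prepared isotonic sterile saline. Controls received 0.2 mL saline. Read-outs were survivors (cures) and T/C, with survivors excluded from T/C. P values came from the Wilcoxon nonparametric method.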

L1210 [7] = test: Antitumor activity against mouse L1210 cells allografted DBA/2 mouse assessed as increase in life span; type: functional
L1210 [8] = test: Antitumor activity against mouse L1210 cells allografted in BDF/1 mouse assessed as mouse survival at 600 mg/kg, ip qd treated 24 hrs after tumor implantation relative to control; type: functional; conditions: route intraperitoneal; how it was run: as §2
L1210 [9] = test: Antitumor activity against mouse L1210 cells allografted in BDF/1 mouse assessed as mouse survival upto 60 days at 600 mg/kg, ip qd treated 24 hrs after tumor implantation relative to control; type: functional; how it was run: as §2
L1210 [10] = test: Antitumor activity against mouse L1210 cells allografted in BDF/1 mouse assessed as […] at 600 mg/kg, ip qd treated 24 hrs after tumor implantation relative to control; type: functional; conditions: route intraperitoneal; how it was run: as §2
L1210 [11] = test: Antitumor activity against mouse L1210 cells allografted in BDF/1 mouse assessed as tumor weight reduction on day 5 at 600 mg/kg, ip qd treated 24 hrs after tumor implantation relative to control; type: functional, organism-based; design: dose 600 mg/kg
Human alphaherpesvirus 1 [12] = test: Antiviral activity against Herpes simplex virus type 1 infected in Swiss albino mouse assessed as increase in mouse survival at 0.14 mg/kg, ic single dose after 6 hrs of infection relative to control; type: functional; conditions: Human alphaherpesvirus 1, 6 h
How it was run: (§3)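 Swiss albino mice, six per group, were infected intracerebrally with HSV-1 at about 10 LD50. Six hours later each received a single ic drug injection in Hank's balanced salt solution. Controls received the same volume of Hank's solution alone. Efficacy was the increase in number of survivors versus controls.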

Human alphaherpesvirus 1 [13] = test: Antiviral activity against Herpes simplex virus type 1 infected in Swiss albino mouse assessed as increase in mouse survival at 0.033 mg/kg, ic single dose after 6 hrs of infection relative to control; type: functional; conditions: Human alphaherpesvirus 1, 6 h; how it was run: as §3
L1210 [14] = test: Antitumor activity against mouse L1210 cells allografted in BDF/1 mouse assessed as increase in life span at 600 mg/kg, ip qd treated 24 hrs after tumor implantation relative to control; type: functional; conditions: route intraperitoneal; how it was run: as §2

Row | SMILES | inhibition (Suid alphaherpesvirus 1) | inhibition (KB [1]) | inhibition (KB [2]) | inhibition (Vaccinia virus) | inhibition (Human alphaherpesvirus 1 [3]) | Survival (L1210 [8]) [days] | T/C (L1210 [10]) | inhibition (L1210 [11]) | survival at 0.14 mg/kg (Human alphaherpesvirus 1 [12]) [%] | survival at 0.033 mg/kg (Human alphaherpesvirus 1 [13]) [%] | further results
1 | Nc1ccn([C@@H]2O[C@H](CO)[C@@H](OP(=O)(O)O)[C@@H]2O)c(=O)n1 | Active | Active | Active | Active | Active | – | – | – | – | – | –
2 | N=c1nc(N)n([C@@H]2O[C@H](CO)[C@@H](OP(=O)(O)O)[C@@H]2O)cc1F | Active | inactive | Active | Active | Active | – | – | – | – | – | –
3 | N=c1ccn([C@@H]2O[C@H](CO)[C@@H](O)[C@@H]2O)c(N)n1 | Active | – | Active | Active | Active | – | – | – | – | – | Activity (L1210 [4]): Active; inhibition (L1210 [5]): Active; Survival (L1210 [6]): 60 days
4 | N=c1nc2n(cc1F)[C@@H]1O[C@H](CO)[C@@H](O)[C@H]1O2 | – | – | – | – | – | – | – | – | – | – | Activity (L1210 [7]): 80%
5 | N=c1nc2n(cc1F)[C@@H]1O[C@H](CO)[C@@H](OP(=O)(O)O)[C@H]1O2 | – | – | – | – | Active | – | – | – | – | – | –
6 | N=c1ccn2c(n1)O[C@@H]1[C@H](O)[C@@H](CO)O[C@H]12 | – | – | – | – | – | 24 | 2.81 | Active | – | – | Activity (L1210 [9]): inactive
7 | N=c1ccn2c(n1)O[C@@H]1[C@H](OP(=O)(O)O)[C@@H](CO)O[C@H]12 | Active | Active | Active | Active | Active | 17.5 | 2.07 | Active | 40 | 0 | Activity (L1210 [9]): inactive
8 | Nc1ccn([C@@H]2O[C@H](CO)[C@@H](O)[C@@H]2O)c(=O)n1 [CYTARABINE] | Active | – | Active | Active | Active | – | – | – | 40 | 0 | –
9 | N=c1ccn([C@@H]2O[C@H](CO)[C@@H](OP(=O)(O)O)[C@@H]2O)c(N)n1 | Active | inactive | Active | Active | Active | 22.5 | 2.44 | Active | 50 | 0 | survival at 600 mg/kg (L1210 [9]; route intraperitoneal): 33%; Activity (L1210 [14]): 144%
